Assay results published in ChEMBL document CHEMBL3352550, “Discovery and optimization of 4,5-diarylisoxazoles as potent dual inhibitors of pyruvate dehydrogenase kinase and heat shock protein 90” (J Med Chem, 2014).
Calls of active or inactive are those of the source. The rule behind the calls is not given here.

Assays:
[1] = target: T1, [Pyruvate dehydrogenase (acetyl-transferring)] kinase isozyme 1, mitochondrial (Homo sapiens, UniProt Q15118); assay: Inhibition of recombinant PDHK1 (unknown origin) expressed in Escherichia coli at 10 uM incubated for 1 hr by ELISA
T1 sequence (Q15118 whole entry): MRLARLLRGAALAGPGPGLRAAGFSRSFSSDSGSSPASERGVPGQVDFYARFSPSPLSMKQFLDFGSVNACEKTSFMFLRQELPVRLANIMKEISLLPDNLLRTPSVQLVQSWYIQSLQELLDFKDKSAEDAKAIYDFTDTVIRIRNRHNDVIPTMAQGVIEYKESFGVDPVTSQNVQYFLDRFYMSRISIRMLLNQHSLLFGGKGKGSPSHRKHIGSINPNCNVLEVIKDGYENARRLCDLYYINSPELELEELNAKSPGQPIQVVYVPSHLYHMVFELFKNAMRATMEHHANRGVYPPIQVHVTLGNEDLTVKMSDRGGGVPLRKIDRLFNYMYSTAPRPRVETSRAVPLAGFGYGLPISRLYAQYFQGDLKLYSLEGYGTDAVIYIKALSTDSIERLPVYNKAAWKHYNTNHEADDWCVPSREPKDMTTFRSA
In short: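 Recombinant His6-SUMO-PDHK1 was expressed in E. coli and purified on nickel resin. It was used at 0.25 µg/well on immobilized PDHA1 substrate (0.5 µg/well) with 10 µM ATP in 50 mM HEPES, 10 mM MgCl2 and 1 mM EGTA. Compounds were screened at 10 µM and percent inhibition was recorded. Detection used anti-p-PDHA1(S293) for 1 h and HRP secondary antibody for 1 h, then o-phenylenediamine, read at OD490.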

[2] = target: T1, [Pyruvate dehydrogenase (acetyl-transferring)] kinase isozyme 1, mitochondrial; assay: Inhibition of recombinant PDHK1 (unknown origin) expressed in Escherichia coli incubated for 1 hr by ELISA
[3] = target: T2, Heat shock protein HSP90 (Homo sapiens, UniProt P07900+P08238); assay: Inhibition of geldanamycin-BODIPY binding to full-length HSP90 (unknown origin) by fluorescence polarization based competition assay; assay type: protein assay
In short: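 Fluorescence polarization competition using full-length HSP90 and geldanamycin-BODIPY as probe.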

[4] = target: T2, Heat shock protein HSP90; assay: Inhibition of HSP90 in human NCI-H1299 cells assessed as reduction in AKT protein levels at 10 uM incubated for 12 hrs by immunoblotting method; assay type: cell-based
In short: (§1)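 NCI-H1299 cells were treated for 12 h and lysed in RIPA buffer with protease inhibitors. Equal protein was loaded per lane, run on a gel and transferred to nitrocellulose. Membranes were blocked in TBST with 3% BSA for 1 h at room temperature, then probed with primary antibody for 2 h and secondary antibody for 1 h, both at room temperature. Bands were detected by ECL.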

[5] = target: T2, Heat shock protein HSP90; assay: Inhibition of HSP90 in human NCI-H1299 cells assessed as reduction in HER2 protein levels at 10 uM incubated for 12 hrs by immunoblotting method; assay type: cell-based; in short: as §1
[6] = target: T2, Heat shock protein HSP90; assay: Inhibition of HSP90 in human NCI-H1299 cells assessed as reduction in c-MET protein levels at 10 uM incubated for 12 hrs by immunoblotting method; assay type: cell-based; in short: as §1
[7] = target: T2, Heat shock protein HSP90; assay: Inhibition of HSP90 in human NCI-H1299 cells assessed as increase in HSP70 protein levels at 10 uM incubated for 12 hrs by immunoblotting method; assay type: cell-based; in short: as §1
[8] = Apparent permeability from apical to basolateral side in human Caco2 cells; conditions: Caco-2
[9] = Apparent permeability from basolateral to apical side in human Caco2 cells; conditions: Caco-2
[10] = Efflux ratio in human Caco2 cells; conditions: Caco-2
[11] = target: [Pyruvate dehydrogenase (acetyl-transferring)] kinase isozyme 2, mitochondrial (Homo sapiens, UniProt Q15119); assay: Inhibition of recombinant PDHK2 (unknown origin) expressed in Escherichia coli incubated for 1 hr by ELISA
[12] = target: [Pyruvate dehydrogenase (acetyl-transferring)] kinase isozyme 3, mitochondrial (Homo sapiens, UniProt Q15120); assay: Inhibition of recombinant PDHK3 (unknown origin) expressed in Escherichia coli incubated for 1 hr by ELISA
Chain of [Pyruvate dehydrogenase (acetyl-transferring)] kinase isozyme 3, mitochondrial (Q15120 whole entry): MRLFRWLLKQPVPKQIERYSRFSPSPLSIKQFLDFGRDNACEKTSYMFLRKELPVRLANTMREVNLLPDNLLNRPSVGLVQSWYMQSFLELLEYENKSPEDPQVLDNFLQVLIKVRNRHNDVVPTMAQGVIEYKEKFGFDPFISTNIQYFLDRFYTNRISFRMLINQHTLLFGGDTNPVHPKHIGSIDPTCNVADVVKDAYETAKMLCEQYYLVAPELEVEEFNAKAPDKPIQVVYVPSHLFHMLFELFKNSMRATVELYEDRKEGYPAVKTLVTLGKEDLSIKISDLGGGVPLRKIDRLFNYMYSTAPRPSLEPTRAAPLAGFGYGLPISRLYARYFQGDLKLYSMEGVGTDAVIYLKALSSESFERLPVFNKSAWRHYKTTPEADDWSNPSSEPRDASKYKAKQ

[13] = target: [Pyruvate dehydrogenase (acetyl-transferring)] kinase isozyme 4, mitochondrial (Homo sapiens, UniProt Q16654); assay: Inhibition of recombinant PDHK4 (unknown origin) expressed in Escherichia coli incubated for 1 hr by ELISA
Chain of [Pyruvate dehydrogenase (acetyl-transferring)] kinase isozyme 4, mitochondrial (Q16654 whole entry): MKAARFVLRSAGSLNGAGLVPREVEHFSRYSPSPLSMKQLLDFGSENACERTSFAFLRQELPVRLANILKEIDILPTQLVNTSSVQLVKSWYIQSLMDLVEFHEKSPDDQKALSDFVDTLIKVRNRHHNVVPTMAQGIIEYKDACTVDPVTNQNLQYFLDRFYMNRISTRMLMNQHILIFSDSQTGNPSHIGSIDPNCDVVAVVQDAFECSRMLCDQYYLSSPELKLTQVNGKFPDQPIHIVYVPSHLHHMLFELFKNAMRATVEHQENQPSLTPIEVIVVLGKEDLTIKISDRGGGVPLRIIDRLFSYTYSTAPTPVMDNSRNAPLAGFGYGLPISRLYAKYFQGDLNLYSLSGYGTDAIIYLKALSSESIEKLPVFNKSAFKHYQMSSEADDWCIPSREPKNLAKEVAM

[14] = system: NCI-H1299; assay: Reduction in extracellular acidification rate in human NCI-H1299 cells at 10 uM incubated for 12 hrs; assay type: functional, cell-based
In short: (§2)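 Cells pre-treated with varying concentrations of compound for 12 h, then oxygen consumption rate and extracellular acidification rate measured on an XF96 extracellular flux analyzer; ECAR/OCR ratio calculated from these readings.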

[15] = system: NCI-H1299; assay: Reduction in oxygen consumption rate in human NCI-H1299 cells at 10 uM incubated for 12 hrs; assay type: functional, cell-based; in short: as §2
[16] = system: NCI-H1299; assay: Increase in oxygen consumption rate/extracellular acidification rate ratio in human NCI-H1299 cells at 10 uM incubated for 12 hrs; assay type: functional, cell-based
[17] = system: NCI-H1299; assay: Increase in ROS production in human NCI-H1299 cells at incubated for 12 hrs by DCFH-DA staining based fluorescence assay; assay type: functional, cell-based
In short: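 Cells loaded with 5 µmol/L DCFH-DA in fresh medium for 30 min after compound treatment, washed with PBS, and intracellular ROS read as fluorescence intensity by flow cytometry.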

[18] = system: NCI-H1299; assay: Antiproliferative activity against human NCI-H1299 cells after 72 hrs by CCK8 assay; assay type: functional, cell-based
In short: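 NCI-H1299 cells seeded at 3000 per well; test compound at a range of concentrations added the next day, vehicle DMSO as control; proliferation read by CCK8 kit after 72 h; IC50 derived from dose–response.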

[19] = target: T1, [Pyruvate dehydrogenase (acetyl-transferring)] kinase isozyme 1, mitochondrial; conditions: NCI-H1299, 10 uM

inhibition [1]: > 50%
IC50 [2]: 604 nM
IC50 [3]: 512 nM
inhibition [4]: Active
inhibition [5]: Active
inhibition [6]: Active
inhibition [7]: Active
Papp A→B [8]: 11.2 ×10⁻⁶ cm/s
Papp B→A [9]: 15.5 ×10⁻⁶ cm/s
efflux ratio [10]: 1.38
IC50 [11]: 1130 nM
IC50 [12]: 5340 nM
IC50 [13]: 1740 nM
IC50 ([18]; NCI-H1299, 72 h): 9210 nM
inhibition [19]: Active
Structure (SMILES): COc1ccccc1N1CCN(C(=O)/C=C/c2noc(-c3cc(Cl)c(O)cc3O)c2-c2ccc(O)cc2)CC1
inhibition [14]: Active
inhibition [15]: Active
Activity [16]: Active
Activity [17]: Active
inhibition [18]: Dose-dependent effect
